From the RNAGym collection of RNA variant scans (doi:10.1126/science.aae0568)
This sample holds only a part of the variants without activity.

B1: tRNA (parent)
chain: GUUCCGUUGGCGUAAUGGUAACGCGUCUCCCUCCUAAGGAGAAGACUGCGGGUUCGAGUCCCGUACGGAACG

Variants of: B1
Test: yeast fitness relative to wild type (ratio to wild type); higher = fitter; tRNA-Arg(CCU), competitive growth, 37 C, YPD
Method in brief: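 Variants of the tRNA-Arg(CCU) gene were chemically synthesised with a 3% per-site mutation rate across 69 sites and placed at the native genomic locus in Saccharomyces cerevisiae. Six parallel replicates of the pooled strains were competed in YPD at 37°C for 24 hours, and gene amplicons from the start and end populations were read by 100-nucleotide paired-end sequencing. Darwinian fitness relative to wild type was derived from changes in genotype frequencies. Genotypes required ≥ 100 starting reads, and estimates < 0.5 were set to 0.5.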
For G23C U32C A45U, the yeast fitness was 0.605.
With G23C U35G A42U the yeast fitness was no more than 0.5.
With G23C U47A the yeast fitness was 0.705.
With G23C U47A A57G G58C the yeast fitness was no more than 0.5.
In the case of G23C U47C, the yeast fitness is reported as 0.681.
With G23C U47C C60G the yeast fitness was no more than 0.5.
G23C U47G C62G G68A gave a yeast fitness of no more than 0.5.
G23C U53A C55U showed a yeast fitness of 0.563.
G23C U54A showed a yeast fitness of no more than 0.5.
For G23C U54C U64A G68A, the yeast fitness was no more than 0.5.
For G23C U54G, the yeast fitness was no more than 0.5.
For G23C U59A, the yeast fitness was 0.704.
For G23C U59G C60G, the yeast fitness was no more than 0.5.
Work on G23C U64A yielded a yeast fitness of 0.564.
In the case of G23U A37U, the yeast fitness is reported as no more than 0.5.
For G23U A40G, the yeast fitness was 0.682.
G23U A40G G63A gave a yeast fitness of no more than 0.5.
G23U A42C showed a yeast fitness of 0.74.
With G23U A43C the yeast fitness was 0.605.
In the case of G23U A43G, the yeast fitness is reported as 0.758.
G23U A45G gave a yeast fitness of 0.579.
With G23U A57G the yeast fitness was 0.665.
In the case of G23U C24G C27U A69C, the yeast fitness is reported as no more than 0.5.
G23U C24G C27U C62G C66G gave a yeast fitness of no more than 0.5.
With G23U C24G C62A the yeast fitness was no more than 0.5.
For G23U C30A C55G A57C C62G G68C, the yeast fitness was no more than 0.5.
G23U C33G G58C gave a yeast fitness of no more than 0.5.
Work on G23U G38C A57G yielded a yeast fitness of no more than 0.5.
For G23U G63A, the yeast fitness was 0.609.
G23U U28G showed a yeast fitness of 0.552.
Work on G23U U28G G50A yielded a yeast fitness of no more than 0.5.
C24A gave a yeast fitness of 0.747.
Variant C24A A36C A37C C46U C62G has a yeast fitness of no more than 0.5.
C24A A36C A40G gave a yeast fitness of 0.789.
C24A A36C G48C G52C showed a yeast fitness of no more than 0.5.
With C24A A36G A37G A69C the yeast fitness was no more than 0.5.
C24A A36G A37G A69U gave a yeast fitness of no more than 0.5.
In the case of C24A A36G A43G A57G, the yeast fitness is reported as no more than 0.5.
Work on C24A A36U A37C yielded a yeast fitness of no more than 0.5.
Work on C24A A36U A43C C55A G56A yielded a yeast fitness of no more than 0.5.
C24A A36U C61A showed a yeast fitness of 0.509.
Work on C24A A36U C61U G67U yielded a yeast fitness of 0.608.
C24A A36U G41C gave a yeast fitness of no more than 0.5.
With C24A A37C G38A A65G C66U the yeast fitness was no more than 0.5.
In the case of C24A A37C G38A G58C G63C, the yeast fitness is reported as no more than 0.5.
Work on C24A A37G A57C yielded a yeast fitness of no more than 0.5.
Variant C24A A37G A57G G63A A65G has a yeast fitness of no more than 0.5.
With C24A A37G C55U C60G the yeast fitness was no more than 0.5.
With C24A A40C the yeast fitness was 0.658.
C24A A40G showed a yeast fitness of 0.551.
For C24A A40G C49A, the yeast fitness was no more than 0.5.
In the case of C24A A40G C49A A65C, the yeast fitness is reported as no more than 0.5.
Variant C24A A40G C49A C61G has a yeast fitness of 0.53.
C24A A40G C61U showed a yeast fitness of no more than 0.5.
For C24A A40G G48A C49A C61G, the yeast fitness was no more than 0.5.
For C24A A42G C49U U59G C62A, the yeast fitness was 0.547.
In the case of C24A A42G G48C, the yeast fitness is reported as no more than 0.5.
Variant C24A A42U has a yeast fitness of 0.659.
With C24A A42U G44A the yeast fitness was 0.581.
With C24A A43C A65G the yeast fitness was no more than 0.5.
C24A A43G A65C gave a yeast fitness of no more than 0.5.
C24A A43G G52A G58A gave a yeast fitness of no more than 0.5.
C24A A43G U54C gave a yeast fitness of 0.606.
Work on C24A A43U G48A yielded a yeast fitness of no more than 0.5.
For C24A A43U G48C, the yeast fitness was no more than 0.5.
C24A A43U G52A gave a yeast fitness of no more than 0.5.
C24A A45G gave a yeast fitness of 0.626.
Variant C24A A45G C66U has a yeast fitness of no more than 0.5.
With C24A A45G U54C C62U the yeast fitness was no more than 0.5.
For C24A A45U, the yeast fitness was 0.57.
In the case of C24A A57C, the yeast fitness is reported as no more than 0.5.
For C24A A57C C60U G67C, the yeast fitness was no more than 0.5.
C24A A57C C61G gave a yeast fitness of no more than 0.5.
In the case of C24A A57G, the yeast fitness is reported as 0.601.
C24A A65C showed a yeast fitness of 0.725.
In the case of C24A A69C, the yeast fitness is reported as 0.724.
With C24A A69U the yeast fitness was 0.752.
Work on C24A A70C yielded a yeast fitness of 0.8.
C24A C27A A42G A69U gave a yeast fitness of no more than 0.5.
C24A C27A U28A gave a yeast fitness of 0.53.
C24A C27A U28A A70U showed a yeast fitness of no more than 0.5.
Work on C24A C27A U28A C49U C55A yielded a yeast fitness of no more than 0.5.
C24A C27G showed a yeast fitness of 0.571.
